Assay outcomes from PubChem BioAssay.
Compounds with a hit are over-represented: about 3.8% of the library has one in this group of screens.
KCNQ1 act: potentiators or activators of human KCNQ1 potassium channel | P51787 | CHO-K1 KCNQ1, thallium flux FluxOR fluorescence; stronger effect = higher value | actives 0.35% (n = 310,000) | B-score at 10 µM;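 active = fluorescence ratio B-score, a plate-corrected score, at least three library SD, with initial intensity B-score within 5 SD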
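Doses: Single concentration per compound, DMSO matched to controls | Test system: KCNQ1-transfected CHO-K1 cells | Timing: 90 min dye loading and 20 min compound exposure, both at room temperature | Measured by: Kinetic FluxOR thallium fluorescence, 10-s 1-Hz baseline, 110-s post-stimulus read | Medium: Assay buffer with matched DMSO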
Kir21 inh: inhibitors of mouse Kir2.1 inward-rectifier potassium channel; P35561; HEK293-Kir2.1, FluxOR thallium flux fluorescence; stronger effect = lower value; B-score at 10 µM; actives 0.85% (n = 310,000); AID 1672;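 active = fluorescence ratio B-score at or below minus 3 SD of library scores, with starting-brightness B-score within 2 SD, cut at about -4.2 in these data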;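 also: channel flux triggered by added potassium and thallium sulfate stimulus; B-score of peak minus minimum fluorescence over baseline after thallium stimulus; more negative B-score means stronger Kir2.1 block with less thallium influx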
KCNK9 inh: inhibitors of human KCNK9 two-pore domain potassium channel. HEK293 KCNK9, FluxOR thallium flux fluorescence; stronger effect = lower value. Q9NPC2. B-score at 10 µM. actives 1.2% (n = 310,000);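 active = ratio B-score over 3 SD below the library mean, with starting fluorescence within 5 SD of its mean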;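 also: negative B-score means less thallium flux so channel inhibition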
hERG protect: shields human hERG channel from block by proarrhythmic agents. Q12809. CHO-hERG, FluxOR thallium flux, dofetilide IC70 present. activation (rescue from dofetilide block), less the hit threshold, % at 10 µM. actives 0.51% (n = 310,000). AID 1511;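 active = activation above the mean of controls blocked by dofetilide plus 5 SD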;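 also: thallium influx through hERG after potassium depolarization seen as dye fluorescence rise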
KCNK3 inh: human KCNK3 channel inhibition, primary screen; actives 0.84% (n = 340,000); CHO-KCNK3 thallium flux, FluxOR fluorescence; stronger effect = lower value; AID 602410; O14649; B-score at 10 µM;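 active = B-score under library mean minus 4 SD, starting fluorescence ratio at most library mean plus 5 SD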;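 also: more negative B-score means stronger inhibition of thallium flux through KCNK3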
KCNQ1 inh: human KCNQ1 channel inhibition. B-score at 10 µM. actives 1.3% (n = 310,000). P51787. AID 2642. CHO-K1 KCNQ1, FluxOR thallium flux fluorescence; stronger effect = higher value;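 active = compounds whose thallium flux B-score, printed positive for inhibition, exceeds three library SD while starting fluorescence stays within three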;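 also: channel opened by potassium depolarization with thallium stimulus after 20 min compound exposure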
The depositor's hits bear a star; i = inactive; . = no result given.

SMILES	KCNQ1 act	Kir21 inh	KCNK9 inh	hERG protect	KCNK3 inh	KCNQ1 inh
Nc1c(C(=O)CSc2nnc(Nc3ccc(F)cc3)s2)c(=O)[nH]c(=O)n1C1CC1	.	.	.	.	i	.
CCC(C)C(=O)Nc1ccc(S(=O)(=O)N2CCCC2)cc1 (stereo not drawn)	i	-0.14	i	-4.6	i	i
COc1ccc(-c2nc3cnccn3c2Nc2ccc3c(c2)OCO3)cc1	i	-0.83	i	-14.3	i	i
COc1ccc(-c2oc3ccccc3c(=O)c2OC(C)=O)cc1	41*	-0.05	i	4.5	i	i
CN(Cc1cnccn1)Cc1nc(Cc2ccccc2F)no1	i	-3.15	i	27.9*	i	i
CCCC(=O)C1=C(O)C(C(=O)OC)C(C)(C)CC1=Nc1cccc2ccccc12 (stereo not drawn)	i	-1.81	i	-4.3	i	6*
CCN(Cc1ccccc1)C(=S)NC(=O)c1ccccc1Br	43*	-0.37	i	21.7*	i	i
COc1ccc(/C=N/Nc2nc(C)cc(-c3ccccc3)n2)c(OC)c1	i	0.18	i	-4.2	i	i
CCc1ccc(C(C)NC(=O)C2(C)CC2(Br)Br)cc1 (stereo not drawn)	i	0.02	i	4.9*	i	i
Cc1cccc(S(=O)(=O)Nc2ccc(C)c3c2OC(C)(C)C3)c1	i	-5.94*	i	-9.3	i	i
Cc1ccc(C(C)C)cc1OCC(=O)Nc1ccc(N2CCCCC2)cc1	i	0.81	i	0.6	i	i
Cc1ccc(OC(C)C(=O)Nc2ccccc2C(=O)NCc2cccnc2)cc1C (stereo not drawn)	i	-2.35	i	-24.1	i	6*
COc1ccc(-n2nc(C(C)=O)c(=O)[nH]c2=O)cc1	i	1.97	i	-1.5	i	i
O=C(Cc1cn(Cc2cccc(Cl)c2)c2ccccc12)N1CCCC1	i	-5.24*	i	-14.1	i	i
Cc1ccc(C)c(S(=O)(=O)NCc2ccc(C(=O)N3CCCCC3C)cc2)c1 (stereo not drawn)	i	-1.57	-6.81*	-14.2	i	i
CCC(C)n1c(=S)[nH]c2c(sc3ccc([N+](=O)[O-])cc32)c1=O (stereo not drawn)	i	1.21	i	104.6*	i	i
CC(=O)C1=C(C)NC(SCc2ccc(C#N)cc2)=C(C#N)C1c1ccco1 (stereo not drawn)	.	.	.	.	i	.
Cc1cccc(C(=O)NC(=S)N2CCc3ccccc3C2)c1	13*	1.15	i	21.1*	i	i
CC1CCN(c2oc(-c3ccc(F)cc3)nc2C#N)CC1	i	-0.58	i	-9.2	i	i
CC(Sc1nnc(-c2ccncc2)n1C)C(=O)Nc1nccs1 (stereo not drawn)	i	-1.57	i	-2.7	i	i
Fc1ccc(C2=NN(c3ccccc3)C(c3ccco3)C2)cc1 (stereo not drawn)	i	-0.83	i	-27.6	i	i
O=C(COc1coc(CN2CCN(c3ccccc3F)CC2)cc1=O)NC1CCCC1	i	0.67	i	-11.7	i	i
C[C@H](NC(=O)c1nc[nH]c1C(=O)N1CCc2ccccc2C1)C(=O)OCc1ccccc1	i	-0.02	i	-20.2	i	6*
OC(CNCc1ccc(F)cc1)(c1ccc(F)cc1)c1ccc(F)cc1	i	-4.17	-6.63*	-8.8	i	i
Cc1sc2ncnc(N3CCN(CCOc4ccc(Cl)cc4)CC3)c2c1C	i	0.22	i	-13.8	-10.9*	11*
CN(C)CCCNc1ncnc2oc(-c3ccccc3)c(-c3ccccc3)c12	i	-4.6*	i	-11.6	i	i
CC(Oc1ccccc1)c1ccnn1S(=O)(=O)c1ccccc1 (stereo not drawn)	i	-8.57*	i	-5.3	i	i
NC(=O)c1ccc(NC(=O)COC(=O)c2c[nH]c3ccccc23)cc1	.	.	.	.	i	.
